Reference: ChEMBL document CHEMBL2375259, “Arylpiperazines as fatty acid transport protein 1 (FATP1) inhibitors with improved potency and pharmacokinetic properties” (Bioorg Med Chem Lett, 2013)
Converted amounts (≈) assume the structure as drawn. The source made the active and inactive calls. The calls are words filed in the database; no cut-off is given here.

How the values were obtained:
[1] = target: Long-chain fatty acid transport protein 1 (Homo sapiens, UniProt Q6PCB7); assay: Inhibition of human FLAG-tagged FATP1-mediated [1-14C] oleic acid conversion to [1-14C] oleoyl-CoA after 20 mins by scintillation counting analysis
Sequence of Long-chain fatty acid transport protein 1 (Homo sapiens, UniProt Q6PCB7) (Q6PCB7 whole entry): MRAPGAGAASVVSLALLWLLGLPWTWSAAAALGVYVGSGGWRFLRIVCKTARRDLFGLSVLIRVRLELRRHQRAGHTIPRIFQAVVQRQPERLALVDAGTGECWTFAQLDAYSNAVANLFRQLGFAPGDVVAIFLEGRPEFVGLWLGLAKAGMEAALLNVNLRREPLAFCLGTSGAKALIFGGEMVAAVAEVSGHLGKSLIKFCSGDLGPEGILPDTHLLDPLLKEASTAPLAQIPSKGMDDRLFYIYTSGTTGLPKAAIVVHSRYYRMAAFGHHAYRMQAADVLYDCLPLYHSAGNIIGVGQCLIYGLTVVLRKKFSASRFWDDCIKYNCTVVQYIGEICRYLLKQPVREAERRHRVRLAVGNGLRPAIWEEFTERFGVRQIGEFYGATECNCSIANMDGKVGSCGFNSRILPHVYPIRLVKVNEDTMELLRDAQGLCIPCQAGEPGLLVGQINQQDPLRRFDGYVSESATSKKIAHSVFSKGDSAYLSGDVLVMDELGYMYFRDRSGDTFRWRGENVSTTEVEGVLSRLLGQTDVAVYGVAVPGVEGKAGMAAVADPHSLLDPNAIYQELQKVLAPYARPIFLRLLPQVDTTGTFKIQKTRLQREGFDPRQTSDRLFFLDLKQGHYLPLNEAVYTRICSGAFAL
Procedure, shortened: (§1)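 Purified FLAG-tagged human or mouse FATP1 run in a cell-free acyl-CoA synthetase assay. Protein incubated with 10 µM [1-14C]oleic acid, 0.5 mM ATP, 0.5 mM CoA, 5 mM MgCl2, 30 mM NaCl, 0.05% Triton X-100 and 2 mM DTT in 100 mM Tris-HCl pH 7.4 for 20 min at 37 °C. Free oleate removed by heptane washes. Aqueous-phase radioactivity counted by scintillation. FLAG-luciferase background subtracted. IC50 is the mean of n ≥ 2.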

[2] = 1-Octanol-phosphate buffered saline distribution coefficient, log D of the compound at pH 7.4; type: physicochemical
Procedure, shortened: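 logD measured by partitioning between 1-octanol and phosphate-buffered saline, pH 7.4.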

[3] = target: Long-chain fatty acid transport protein 1 (Mus musculus, UniProt Q60714); assay: Inhibition of mouse FLAG-tagged FATP1-mediated [1-14C] oleic acid conversion to [1-14C] oleoyl-CoA after 20 mins by scintillation counting analysis; procedure, shortened: as §1
Sequence of Long-chain fatty acid transport protein 1 (Mus musculus, UniProt Q60714) (Q60714 whole entry): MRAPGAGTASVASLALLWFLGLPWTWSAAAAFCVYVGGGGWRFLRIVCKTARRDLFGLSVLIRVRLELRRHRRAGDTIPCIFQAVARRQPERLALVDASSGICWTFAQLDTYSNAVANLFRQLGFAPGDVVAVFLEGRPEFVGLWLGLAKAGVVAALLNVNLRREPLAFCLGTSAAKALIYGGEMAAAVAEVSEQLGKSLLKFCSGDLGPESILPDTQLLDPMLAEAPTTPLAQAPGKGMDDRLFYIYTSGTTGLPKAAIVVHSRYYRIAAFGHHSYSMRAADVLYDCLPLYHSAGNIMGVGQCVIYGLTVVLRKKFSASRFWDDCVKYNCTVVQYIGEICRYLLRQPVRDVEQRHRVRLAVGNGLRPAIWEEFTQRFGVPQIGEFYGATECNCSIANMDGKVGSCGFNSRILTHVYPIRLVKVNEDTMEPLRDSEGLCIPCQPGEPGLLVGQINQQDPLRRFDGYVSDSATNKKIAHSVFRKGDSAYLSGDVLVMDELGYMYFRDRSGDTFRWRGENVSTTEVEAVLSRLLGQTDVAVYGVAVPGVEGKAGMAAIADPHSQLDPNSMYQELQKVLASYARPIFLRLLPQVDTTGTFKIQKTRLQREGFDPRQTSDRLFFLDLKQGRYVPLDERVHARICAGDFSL

[4] = Metabolic stability in mouse liver microsomes assessed as compound remaining after 0.5 hr; type: ADME, Microsome; conditions: read-out: Stability
Procedure, shortened: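 Test compound incubated 0.5 h with mouse liver microsomes. Result given as percent of parent remaining.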

[5] = Ratio of drug uptake in soleus muscle to plasma in mouse at 10 mg/kg, po after 1 week of repeated compound administration; type: ADME, organism-based; set-up: dose 10 mg/kg, route oral
Procedure, shortened: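 Mice received repeated oral dosing at 10 mg/kg for 1 week. Soleus and plasma concentrations measured 3 h after dosing. Kp taken as the soleus-to-plasma ratio.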

Mus musculus [6] = assay: In vivo inhibition of FATP1 in high-fat diet fed mouse assessed as decrease in triglyceride content in soleus muscle at 3 to 30 mg/kg, po after 4 weeks; type: functional, organism-based
Procedure, shortened: (§2)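 Mice kept on a high-fat diet for 4 weeks and given the compound orally at 3/10/30, 10/30/100 or 1/10/100 mg/kg. The 1–100 mg/kg series was run for 3 weeks. Triglyceride content measured in liver, white gastrocnemius and soleus, compared against HFD vehicle controls, P < 0.05.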

Mus musculus [7] = assay: In vivo inhibition of FATP1 in high-fat diet fed mouse assessed as decrease in triglyceride content in white gastrocnemius muscle at 3 to 30 mg/kg, po after 4 weeks; type: functional, organism-based; procedure, shortened: as §2
[8] = Tmax in mouse at 10 mg/kg, po; type: ADME, organism-based; set-up: dose 10 mg/kg, route oral; conditions: in vivo
Procedure, shortened: (§3)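 Single 10 mg/kg oral dose to mice in DMA/PG/(20% HPβCD in saline) 10/10/80. Values are the mean of three mice.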

Mus musculus [9] = assay: Free Cmax in mouse at 10 mg/kg, po; type: ADME, organism-based; set-up: dose 10 mg/kg, route oral; conditions: in vivo
Procedure, shortened: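 Free Cmax calculated as plasma unbound fraction (%) multiplied against the […], from mice given 10 mg/kg orally in DMA/PG/(20% HPβCD/saline) 10/10/80, n = 3.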

[10] = Solubility in Japanese Pharmacopoeia second fluid; type: physicochemical; conditions: pH 6.8
[11] = Fraction unbound in mouse plasma at 10 mg/kg, po; type: ADME, organism-based; set-up: dose 10 mg/kg, route oral
Procedure, shortened: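 Unbound fraction (%) measured in mouse plasma.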

[12] = Oral bioavailability in mouse at 10 mg/kg; type: ADME, organism-based; conditions: in vivo
[13] = Volume of distribution in mouse at 1 mg/kg, iv; type: ADME, organism-based; set-up: dose 1 mg/kg, route intravenous; conditions: in vivo
Procedure, shortened: (§4)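 Single 1 mg/kg intravenous dose to mice in DMA/PG/(20% HPβCD in saline) 10/10/80. Values are the mean of two mice.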

[14] = Clearance in mouse at 1 mg/kg, iv; type: ADME, organism-based; set-up: dose 1 mg/kg, route intravenous; conditions: in vivo; procedure, shortened: as §4
[15] = AUC in mouse at 10 mg/kg, po; type: ADME, organism-based; set-up: dose 10 mg/kg, route oral; conditions: plasma; procedure, shortened: as §3
[16] = Solubility in Japanese Pharmacopoeia first fluid; type: physicochemical; conditions: pH 1.2
Mus musculus [17] = assay: In vivo inhibition of FATP1 in high-fat diet fed mouse assessed as decrease in triglyceride content in liver at 3 to 30 mg/kg, po after 4 weeks; type: functional, organism-based; procedure, shortened: as §2
[18] = Cmax in mouse at 10 mg/kg, po; type: ADME, organism-based; set-up: dose 10 mg/kg, route oral; conditions: in vivo; procedure, shortened: as §3
Mus musculus [19] = assay: In vivo inhibition of FATP1 in high-fat diet fed mouse assessed as decrease in triglyceride content in soleus muscle at 1 to 100 mg/kg, po after 3 weeks
Mus musculus [20] = assay: In vivo inhibition of FATP1 in high-fat diet fed mouse assessed as decrease in triglyceride content in liver at 1 to 100 mg/kg, po after 3 weeks
Mus musculus [21] = assay: In vivo inhibition of FATP1 in high-fat diet fed mouse assessed as decrease in triglyceride content in white gastrocnemius muscle at 1 to 100 mg/kg, po after 3 weeks

Compound	IC50 [1] [nM]	logD [2]	IC50 [3] [nM]	remaining at 0.5 h [4] [%]	other results
Cc1ccc(N2CCN(CC(=O)Nc3nc4c(s3)CCCC4)CC2)cc1	250	4.8	> 10000	–	–
O=C(CN1CCN(c2cccnc2)CC1)Nc1nc2c(s1)CCCC2	> 1000	3.3	> 10000	–	–
Cc1nc2n(c1C(=O)CN1CCN(c3ccc(F)cn3)CC1)CCCC2	190	2.5	400	55	–
O=C(CN1CCN(c2ccc(F)cc2)CC1)Nc1nc2c(s1)CCC2	490	4	> 10000	–	–
O=C(CN1CCN(c2ccccn2)CC1)Nc1nc2c(s1)CCCC2	200	3.9	4900	–	–
O=C(CN1CCN(c2nccs2)CC1)Nc1nc2c(s1)CCCC2	520	3.8	7900	–	–
Cc1nc2ccccn2c1C(=O)CN1CCN(c2ccc(F)cn2)CC1	430	2.8	390	52	Kp at 168 h [5]: 1.1; inhibition (Mus musculus [6]): inactive; inhibition (Mus musculus [7]): inactive; Tmax [8]: 19.8 min; fCmax (Mus musculus [9]): 0.61 µg/mL; solubility [10]: 350 µg/mL (≈ 990 µM); fraction unbound [11]: 0.275; bioavailability [12]: 21%; Vd [13]: 0.2 L/kg; clearance [14]: 6.4 mL/min/kg; AUC [15]: 5500 ng·h/mL; solubility [16]: > 700 µg/mL; inhibition (Mus musculus [17]): inactive; Cmax [18]: 2200 ng/mL
O=C(CN1CCN(c2ccc(F)cn2)CC1)c1coc2ccccc12	470	3.9	1900	76	–
O=C(CN1CCN(c2ccccc2)CC1)Nc1nc2c(s1)CCCC2	280	4.3	9000	–	–
O=C(CN1CCN(c2ccc(F)cc2)CC1)Nc1nc2ccccc2s1	490	4.4	> 10000	–	–
O=C(CN1CCN(c2ccc(F)cn2)CC1)c1ncc2ccccn12	> 1000	–	> 10000	–	–
Cc1nc(NC(=O)CN2CCN(c3ccc(F)cc3)CC2)sc1C	430	3.7	1700	56	–
O=C(CN1CCN(c2ccc(F)cc2)CC1)Nc1nc2c(s1)CCCC2	77	4.5	4000	42	–
O=C(CN1CCN(c2ccc(F)cc2)CC1)Nc1nc2c(o1)CCCC2	180	3	5400	53	–
O=C(CN1CCN(c2ccc(F)cn2)CC1)c1cnn2ccccc12	330	2.5	1100	84	–
O=C(CN1CCN(c2ccc(F)cn2)CC1)Nc1nc2c(s1)CCCC2	46	4.1	600	63	Kp at 168 h [5]: 0.03; inhibition (Mus musculus [19]): inactive; Tmax [8]: 19.8 min; fCmax (Mus musculus [9]): 0.0083 µg/mL; solubility [10]: 2.4 µg/mL (≈ 6.39 µM); fraction unbound [11]: 0.0015; bioavailability [12]: 100%; inhibition (Mus musculus [20]): inactive; Vd [13]: 0.57 L/kg; clearance [14]: 5 mL/min/kg; AUC [15]: 36000 ng·h/mL; solubility [16]: 700 µg/mL (≈ 1860 µM); Cmax [18]: 5500 ng/mL; inhibition (Mus musculus [21]): inactive

Compound	IC50 [1] [nM]	logD [2]	IC50 [3] [nM]	remaining at 0.5 h [4] [%]	other results
O=C(CN1CCN(c2ccc(F)cn2)CC1)Nc1nc2c(o1)CCCC2	100	2.7	1700	63	–
CN(C(=O)CN1CCN(c2ccc(F)cn2)CC1)c1nc2c(s1)CCCC2	41	3.9	620	65	–
O=C(CN1CCN(c2cccc(F)c2)CC1)Nc1nc2c(s1)CCCC2	> 1000	–	> 10000	–	–
CCN(C(=O)CN1CCN(c2ccc(F)cn2)CC1)c1nc2c(s1)CCCC2	780	–	> 10000	–	–
O=C(CN1CCN(c2ccc(F)cn2)CC1)c1n[nH]c2ccccc12	> 1000	2.8	> 10000	–	–
O=C(CN1CCN(c2ccc(F)cn2)CC1)c1cnc2ccccn12	130	2.5	290	98	–
O=C(CN1CCN(c2ccc(F)cn2)CC1)c1cnc2n1CCCC2	100	2.1	160	86	–
O=C(CN1CCN(C2CCCCC2)CC1)Nc1nc2c(s1)CCCC2	> 1000	3	> 10000	–	–
Cc1nc2ccccn2c1C(=O)CN1CCN(c2ccccc2)CC1	3000	–	–	–	–
O=C(CN1CCN(c2ncccn2)CC1)Nc1nc2c(s1)CCCC2	> 1000	3.7	> 10000	–	–
O=C(CN1CCN(c2ccncc2)CC1)Nc1nc2c(s1)CCCC2	> 1000	2	> 10000	–	–
O=C(CN1CCN(c2ccc(F)cc2)CC1)Nc1nccs1	> 1000	2.8	> 10000	–	–
O=C(CN1CCN(C(=O)c2ccccc2)CC1)Nc1nc2c(s1)CCCC2	> 1000	2.1	> 10000	–	–
O=C(CN1CCN(c2ccc(F)cn2)CC1)c1c[nH]c2ccccc12	> 1000	–	> 10000	–	–
O=C(CN1CCN(c2ccc(F)cc2)CC1)Nc1nc2c(s1)CCCCC2	120	5	2000	–	–
